Measurements taken from ChEMBL document CHEMBL4376888, “Discovery of Potent, Selective, and Direct Acid Sphingomyelinase Inhibitors with Antidepressant Activity” (J Med Chem, 2020).
The source made the active and inactive calls. No cut-off for these calls is given here.

Legend:
[1] = target: T1, Sphingomyelin phosphodiesterase 2 (Homo sapiens) (UniProt O60906); assay: Inhibition of neutral sphingomyelinase (unknown origin) at 100 uM using NBD-sphingomyelin as substrate after 30 mins by fluorescence based assay
T1 sequence (whole entry): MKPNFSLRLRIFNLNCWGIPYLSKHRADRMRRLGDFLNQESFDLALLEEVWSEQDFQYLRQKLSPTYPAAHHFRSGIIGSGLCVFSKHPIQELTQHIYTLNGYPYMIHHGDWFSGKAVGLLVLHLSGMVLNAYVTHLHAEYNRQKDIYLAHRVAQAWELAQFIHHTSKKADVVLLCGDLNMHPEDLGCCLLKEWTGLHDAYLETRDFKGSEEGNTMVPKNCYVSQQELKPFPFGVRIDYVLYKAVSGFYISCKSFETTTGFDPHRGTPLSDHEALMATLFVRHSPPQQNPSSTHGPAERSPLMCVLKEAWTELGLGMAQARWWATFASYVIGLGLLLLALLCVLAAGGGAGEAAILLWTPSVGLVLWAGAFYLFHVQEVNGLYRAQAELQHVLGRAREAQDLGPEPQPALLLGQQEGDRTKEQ
Outline: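 Neutral sphingomyelinase assay run as the ASM cell-extract assay (NBD-sphingomyelin, 37 °C, 30 min, chloroform/methanol extraction, TLC, NBD-ceramide fluorescence). Buffer was 200 mM Tris-HCl pH 7.4 with 10 mM MgCl2 and 10 mM dithiothreitol. Tested at 100 μM.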

[2] = target: T2, Sphingomyelin phosphodiesterase (Homo sapiens, UniProt P17405); assay: Inhibition of recombinant human acid sphingomyelinase (His62 to Pro628 residues) using NBD-sphingomyelin as substrate after 30 mins by fluorescence based assay
T2 sequence (P17405 whole entry): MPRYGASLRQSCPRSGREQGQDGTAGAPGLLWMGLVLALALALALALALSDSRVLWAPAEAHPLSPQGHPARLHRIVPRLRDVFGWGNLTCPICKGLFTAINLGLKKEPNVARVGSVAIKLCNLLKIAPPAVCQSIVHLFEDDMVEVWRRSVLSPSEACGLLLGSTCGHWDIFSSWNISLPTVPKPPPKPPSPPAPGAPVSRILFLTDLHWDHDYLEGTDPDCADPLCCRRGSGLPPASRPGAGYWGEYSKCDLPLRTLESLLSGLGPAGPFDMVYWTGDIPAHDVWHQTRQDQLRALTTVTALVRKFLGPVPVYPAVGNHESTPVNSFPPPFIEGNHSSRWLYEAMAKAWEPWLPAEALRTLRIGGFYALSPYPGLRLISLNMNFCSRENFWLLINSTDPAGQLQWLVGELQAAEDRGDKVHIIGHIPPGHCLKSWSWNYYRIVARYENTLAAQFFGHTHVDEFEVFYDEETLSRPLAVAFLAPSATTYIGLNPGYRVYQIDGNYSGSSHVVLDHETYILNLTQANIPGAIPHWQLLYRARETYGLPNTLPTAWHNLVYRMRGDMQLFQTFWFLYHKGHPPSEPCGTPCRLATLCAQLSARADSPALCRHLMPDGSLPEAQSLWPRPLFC
Outline: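 Buffer 100 mM sodium acetate pH 4.7, 1% Triton X-100, 40 mM CaCl2, 100 μM ZnCl2. Inhibitors in DMSO at various concentrations, 37 °C, 30 min. NBD-ceramide fluorescence after chloroform/methanol extraction and TLC.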

Rattus norvegicus = assay: Antidepressant activity in Sprague-Dawley rat model of reserpine-induced depression assessed as reduction in total time spent in center at 6 to 24 mg/kg, ip administered twice daily for 2 weeks measured for 5 mins by open field test; assay type: functional, organism-based
Outline: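 Female SD rats (6-8 weeks, 200 g) given reserpine 4 mg/Kg ip daily to induce depression; test agent in 5% DMSO, 2% Tween 80, 5% glucose, ip twice daily for two weeks. Open field: 100×100 cm box, 25 squares, walls about 42 cm, tested 7:30–12:00. Rat placed in central square; centre time, grid crossings, rearing and grooming recorded over 5 min. n=8, mean ± SD.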

NIH3T3 = assay: Cytotoxicity against mouse NIH/3T3 cells assessed as reduction in cell viability after 24 hrs by MTT assay; assay type: cell-based; settings: Mus musculus, NIH3T3, 24 h
Outline: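 NIH3T3 cells in DMEM with 10 % FBS at 37 °C, 5 % CO₂, grown overnight, then inhibitor added for 24 h; viability read by MTT.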

inhibition [1]: inactive
IC50 [2]: 3.37 µM
Structure (SMILES): O=C(NO)c1cc(OCc2ccc(-c3ccc(Cl)cc3)cc2)no1
Activity (Rattus norvegicus): Active
IC50 (NIH3T3): 161 µM
